30 molecules from ChEMBL document CHEMBL1131054, “Synthesis and structure-activity relationships of 2-pyrazinylcarboxamidobenzoates and beta-ionylideneacetamidobenzoates with retinoidal activity” (1998) can be followed below.

Common to all, as to type: functional
One experiment has as its system HL-60. Kind of experiment: Percent differentiation of human promyelocytic leukemia (HL60) cells at 10e -6M concentration in culture medium. The essentials: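 HL60 cells in RPMI-1640 with 10% FBS, 2 mM L-glutamine and gentamycin were exposed for 4 days to compound at 10⁻⁶ M final, diluted from a DMSO stock, at 1×10^5 cells/mL. Differentiation was scored by NBT reduction: 30 min at 37 °C with 0.2% NBT plus 200 ng/mL PMA. At least 200 cells were counted by light microscopy, blue cells scored as differentiated.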

The subject of experiment [1] is P19. Kind of experiment: Percent aggregation of mouse embryonal carcinoma (P19) cells 10e-6 M concentration in culture medium. The essentials: (§1)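 P19 mouse embryonal carcinoma cells grown in α-MEM with 7.5% calf serum, 2.5% fetal calf serum and gentamycin at 37 °C, 5% CO2. Cells trypsinized, replated at 2×10^5 cells/mL, dosed from DMSO stock at 10⁻⁶ M final, redosed with fresh medium after 2 days, diluted 3 days later and counted 2 days after that. Read-out is percent of aggregates with neural outgrowth. Run in triplicate.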

The subject of experiment [2] is P19. Kind of experiment: percent aggregation of mouse embryonal carcinoma (P19) cells 10e -6M concentration in culture medium. In short, it runs like this: as §1

In the experiment on HL-60, `CC1(C)CCC(C)(C)c2nc(C(=O)Nc3cccc(C(=O)O)c3)cnc21` gave a Differentiation of 2%. Also, the Aggregates with P19 [1] came out at 1%.
The matching figures for `CC1(C)CC(C)(C)c2nc(C(=O)Nc3ccc(C(=O)O)c(Cl)c3)cnc21`: 67% and 60%.
In turn, `CC1(C)CC(C)(C)c2nc(C(=O)Nc3cccc(C(=O)O)c3)cnc21` yielded a Differentiation in the experiment with HL-60 of 0%. This molecule returned an Aggregates in the experiment on P19 [1] of 0%.
In the experiment with HL-60, `COc1cc(C(=O)O)ccc1NC(=O)c1cnc2c(n1)C(C)(C)CC2(C)C` gave a Differentiation of 6%. In the experiment on P19 [1], the Aggregates is on record as 0%.
`CC1(C)CC(C)(C)c2nc(C(=O)Nc3ccc(C(=O)O)cc3)cnc21` returned a Differentiation in the experiment with HL-60 of 46%. For the same molecule, the Aggregates in the experiment with P19 [1] was 67%.
The molecule `COc1cc(C(=O)O)ccc1NC(=O)/C=C(C)/C=C/C1=C(C)CCCC1(C)C` had a Differentiation in the experiment on HL-60 of 9%. The molecule further displayed an Aggregates in the experiment on P19 [1] of 2%.
Regarding `COC(=O)c1ccc(NC(=O)c2cnc3c(n2)C(C)(C)CC3(C)C)cc1Cl`, in the experiment with HL-60, the Differentiation is recorded as 69%. The Aggregates in the experiment with P19 [1] was determined as 50%.
On to `CC1=C(/C=C/C(C)=C/C(=O)N(C)c2ccc(C(=O)O)cc2)C(C)(C)CCC1`, for which the Differentiation with HL-60 worked out at 4%. Also, the Aggregates with P19 [1] is 1%.
In turn, `CC1=C(/C=C/C(C)=C/C(=O)Nc2ccc(C(=O)O)cc2)C(C)(C)CCC1` gave a Differentiation in the experiment on HL-60 of 79%. Also, the Aggregates in the experiment with P19 [1] is given as 68%.
Taken in the same sequence, the figures for `COC(=O)c1ccc(N(C)C(=O)c2cnc3c(n2)C(C)(C)CC3(C)C)cc1` were 7% and 0%.
Regarding `CN(C(=O)c1cnc2c(n1)C(C)(C)CCC2(C)C)c1ccc(C(=O)O)cc1`, the Differentiation in the experiment on HL-60 is 15%. The molecule further yielded an Aggregates in the experiment on P19 [1] of 0%.
With `COC(=O)c1ccc(Cl)c(NC(=O)c2cnc3c(n2)C(C)(C)CCC3(C)C)c1`, the Differentiation in the experiment with HL-60 is 7%. The same molecule displayed an Aggregates in the experiment on P19 [1] of 0%.
In the case of `COC(=O)c1ccc(NC(=O)c2cnc3c(n2)C(C)(C)CCC3(C)C)cc1Cl`, the Differentiation in the experiment with HL-60 turned out to be 47%. The molecule also had an Aggregates in the experiment with P19 [1] of 74%.
`COC(=O)c1cccc(NC(=O)c2cnc3c(n2)C(C)(C)CC3(C)C)c1` returned a Differentiation in the experiment on HL-60 of 0%. In the experiment on P19 [1], this molecule returned an Aggregates of 2%.
Taken in the same sequence, the figures for `COC(=O)c1ccc(Cl)c(NC(=O)c2cnc3c(n2)C(C)(C)CC3(C)C)c1` were 4% and 0%.
`COC(=O)c1cc(NC(=O)c2cnc3c(n2)C(C)(C)CC3(C)C)cc(C(=O)OC)c1` displayed a Differentiation with HL-60 of 4%. This molecule also showed an Aggregates with P19 [1] of 1%.
In turn, `COC(=O)c1ccc(OC)c(NC(=O)c2cnc3c(n2)C(C)(C)CCC3(C)C)c1` came in with a Differentiation in the experiment on HL-60 of 0%. The same molecule gave an Aggregates with P19 [1] of 0%.
Turning to `COC(=O)c1cccc(NC(=O)c2cnc3c(n2)C(C)(C)CCC3(C)C)c1`, the Differentiation in the experiment with HL-60 is reported as 6%. This molecule registered an Aggregates in the experiment with P19 [1] of 0%.
Take `CC1(C)CCC(C)(C)c2nc(C(=O)Oc3ccc(C(=O)O)cc3)cnc21`: in the experiment with P19 [2], the Aggregation is recorded as 0%. This molecule registered a Differentiation in the experiment with HL-60 of 47%.
In the experiment on HL-60, `COc1ccc(C(=O)O)cc1NC(=O)c1cnc2c(n1)C(C)(C)CC2(C)C` registered a Differentiation of 3%. In the experiment on P19 [1], this molecule gave an Aggregates of 0%.
For the molecule `COC(=O)c1ccc(NC(=O)c2cnc3c(n2)C(C)(C)CCC3(C)C)cc1`, the Differentiation with HL-60 is 76%. Also, the Aggregates with P19 [1] turned out to be 75%.
Regarding `COC(=O)c1ccc(NC(=O)c2cnc3c(n2)C(C)(C)CC3(C)C)cc1`, the Differentiation with HL-60 was determined as 43%. In addition, in the experiment with P19 [1], the Aggregates is 52%.
The matching figures for `CC1(C)CC(C)(C)c2nc(C(=O)Nc3cc(C(=O)O)cc(C(=O)O)c3)cnc21`: 2% and 2%.
In turn, `COc1cc(C(=O)O)ccc1NC(=O)c1cnc2c(n1)C(C)(C)CCC2(C)C` registered a Differentiation in the experiment on HL-60 of 30%. For the same molecule, the Aggregates with P19 [1] is listed as 0%.
As for `COC(=O)c1cc(NC(=O)c2cnc3c(n2)C(C)(C)CCC3(C)C)cc(C(=O)OC)c1`, in the experiment with HL-60, the Differentiation turned out to be 2%. Further, the Aggregates in the experiment on P19 [1] came to 0%.
Regarding `COC(=O)c1ccc(NC(=O)c2cnc3c(n2)C(C)(C)CC3(C)C)c(OC)c1`, the Differentiation in the experiment on HL-60 is reported as 13%. The Aggregates in the experiment with P19 [1] came to 0%.
Molecule `COC(=O)c1ccc(OC)c(NC(=O)c2cnc3c(n2)C(C)(C)CC3(C)C)c1` came in with a Differentiation in the experiment on HL-60 of 1%. The molecule further gave an Aggregates in the experiment with P19 [1] of 0%.
The matching figures for `CC1(C)CCC(C)(C)c2nc(C(=O)Nc3ccc(C(=O)O)cc3)cnc21`: 73% and 70%.
The matching figures for `CC1(C)CC(C)(C)c2nc(C(=O)Nc3cc(C(=O)O)ccc3Cl)cnc21`: 20% and 2%.
In turn, `CC1=C(/C=C/C(C)=C/C=C/C(C)=C/C(=O)O)C(C)(C)CCC1` [TRETINOIN] gave an Aggregation with P19 [2] of 86%. The molecule further showed a Differentiation with HL-60 of 91%.
